Data as given in article PMC5814546 (Clinical Pharmacokinetics, 2017).
Values belong to the compound of their own block, whether it stands above or below them.

Key:
[1] = Safety and tolerability, capsule and tablet multiple ascending dose study; assay type: in vivo, human
Outline: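 Double-blind study; 12 per cohort randomized 3:1 to ALZ-801 or placebo. Cohort A fasted capsule: 171 mg once on day 1, twice daily days 2–7, then 256.5 mg days 8–14. Cohort D tablet 265 mg, ages 60–75, fed 30 min pre-dose: once day 1, twice daily days 2–6, once day 7. AEs recorded until follow-up call and coded by MedDRA v18.1.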

[2] = Drug substance properties; assay type: physicochemical
OAT3 = target: T1, OAT3 (Homo sapiens, UniProt Q8TCC7); experiment: Effect on renal transporters; assay type: in vitro ADME; conditions: concentrations up to 100 mM; data on file
T1 sequence (Q8TCC7 1-542): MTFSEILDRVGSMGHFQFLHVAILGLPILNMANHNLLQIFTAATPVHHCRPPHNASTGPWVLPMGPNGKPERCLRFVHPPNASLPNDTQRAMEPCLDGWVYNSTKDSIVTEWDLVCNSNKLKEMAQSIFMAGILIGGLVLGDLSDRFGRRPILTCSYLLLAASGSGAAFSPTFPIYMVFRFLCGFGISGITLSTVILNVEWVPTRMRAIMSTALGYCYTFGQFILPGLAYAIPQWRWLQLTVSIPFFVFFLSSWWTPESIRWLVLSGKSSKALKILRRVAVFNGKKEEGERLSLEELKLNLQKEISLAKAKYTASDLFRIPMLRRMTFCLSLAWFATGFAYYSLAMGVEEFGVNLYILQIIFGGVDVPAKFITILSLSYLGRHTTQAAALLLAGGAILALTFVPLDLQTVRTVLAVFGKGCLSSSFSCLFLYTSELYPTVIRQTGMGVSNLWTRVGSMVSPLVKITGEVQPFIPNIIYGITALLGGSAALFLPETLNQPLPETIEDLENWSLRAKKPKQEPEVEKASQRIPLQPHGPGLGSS

[3] = target: T2, organic anion transporter (OAT) 1 (Homo sapiens, UniProt Q4U2R8); experiment: Effect on renal transporters; assay type: in vitro ADME; conditions: concentrations up to 100 mM; data on file
T2 sequence (Q4U2R8 1-563): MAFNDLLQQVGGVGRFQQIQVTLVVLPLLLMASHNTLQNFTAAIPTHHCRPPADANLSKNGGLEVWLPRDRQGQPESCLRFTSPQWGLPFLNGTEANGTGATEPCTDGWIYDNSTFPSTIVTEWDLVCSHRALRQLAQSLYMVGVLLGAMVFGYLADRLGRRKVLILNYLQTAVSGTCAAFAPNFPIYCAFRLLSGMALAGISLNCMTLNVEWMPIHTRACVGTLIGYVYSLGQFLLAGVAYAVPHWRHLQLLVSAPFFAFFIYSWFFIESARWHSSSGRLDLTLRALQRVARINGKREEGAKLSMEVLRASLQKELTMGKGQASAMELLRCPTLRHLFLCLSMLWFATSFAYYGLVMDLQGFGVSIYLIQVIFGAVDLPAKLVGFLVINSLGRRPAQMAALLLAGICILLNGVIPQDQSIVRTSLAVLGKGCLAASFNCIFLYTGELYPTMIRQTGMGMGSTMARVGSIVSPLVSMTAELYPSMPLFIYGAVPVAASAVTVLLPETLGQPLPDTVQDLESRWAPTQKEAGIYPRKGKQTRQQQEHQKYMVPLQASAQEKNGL

Aβ oligomers = conditions: 1000-fold excess of tramiprosate, IMS-MS; cited from earlier work
[4] = Part 1: Cohort A, 171 and 256.5 mg capsule, fasted
[5] = Part 1: Cohort B, 256.5 and 340 mg capsule, fasted
[6] = Part 1: Cohort C, 256.5 and 340 mg capsule, fed
[7] = Part 2: Cohort D, 265 mg tablet, fed
[8] = Week 1, Cohort A 171 mg bid, capsule, fasted
[9] = Week 1, Cohort B 256.5 mg bid, capsule, fasted
[10] = Week 1, Cohort C 256.5 mg bid, capsule, fed
[11] = Week 1, Cohort D 265 mg bid, tablet, fed
[12] = Week 2, Cohort A 256.5 mg qd, capsule, fasted
[13] = Week 2, Cohort B 340 mg qd, capsule, fasted
[14] = Week 2, Cohort C 340 mg bid, capsule, fed

Structure (SMILES): CC(C)[C@H](N)C(=O)NCCCS(=O)(=O)O [ALZ-801, 3-(L-valyl) amino-1-propanesulfonic acid]
incidence of TEAEs ([1]; 265 mg twice daily, fed state): equivalent to placebo
total number of TEAEs ([1]; ALZ-801 dosing in the fasting state): 65
No. of deaths (all causes) [1, 4]: 0
No. of deaths resulting from AEs [1, 4]: 0
Subjects affected by SAE/exposed [1, 4]: 0/9
No. of deaths (all causes) [1, 5]: 0
No. of deaths resulting from AEs [1, 5]: 0
Subjects affected by SAE/exposed [1, 5]: 0/9
No. of deaths (all causes) [1, 6]: 0
No. of deaths resulting from AEs [1, 6]: 0
Subjects affected by SAE/exposed [1, 6]: 0/9
No. of deaths (all causes) [1, 7]: 0
No. of deaths resulting from AEs [1, 7]: 0
Subjects affected by SAE/exposed [1, 7]: 0/9
TEAEs: Nausea [1, 8]: 3 (33.3) cases (%)
TEAEs: Vomiting [1, 8]: 0 cases (%)
TEAEs: Nausea [1, 9]: 4 (44.4) cases (%)
TEAEs: Vomiting [1, 9]: 2 (22.2) cases (%)
TEAEs: Nausea [1, 10]: 5 (55.6) cases (%)
TEAEs: Vomiting [1, 10]: 2 (22.2) cases (%)
TEAEs: Nausea [1, 11]: 3 (33.3) cases (%)
TEAEs: Vomiting [1, 11]: 1 (11.1) cases (%)
TEAEs: Nausea [1, 12]: 3 (33.3) cases (%)
TEAEs: Vomiting [1, 12]: 0 cases (%)
TEAEs: Nausea [1, 13]: 0 cases (%)
TEAEs: Vomiting [1, 13]: 2 (22.2) cases (%)
TEAEs: Nausea [1, 14]: 0 cases (%)
TEAEs: Vomiting [1, 14]: 0 cases (%)
tolerability ([1]; doses of up to 340 mg twice daily): well tolerated
pKa [2]: 7.69
solubility ([2]; water): > 200 mg/mL

effect on renal transporter (OAT3): no effect
effect on renal transporter [3]: no effect
Structure (SMILES): NCCCS(=O)(=O)O [tramiprosate, 3-amino-1-propanesulfonic acid]
formation of Aβ oligomers (Aβ oligomers): completely abrogated
